Activity calls are given as the source filed them. The rule behind the calls is not given here.
How the values were obtained:
[1] = system: RAW264.7; experiment: Anti-inflammatory activity in mouse RAW264.7 cells assessed as inhibition of LPS-induced NO production by Griess assay; type: functional, cell-based
Procedure, shortened: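 Murine RAW264.7 macrophages were kept in RPMI 1640 with 10% FBS and penicillin/streptomycin at 37 °C and 5% CO2. NO production was taken as the nitrite concentration in the culture medium, measured by the Griess reaction.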

[2] = system: RAW264.7; experiment: Cytotoxicity against mouse RAW264.7 cells assessed as reduction in cell viability at 20 uM by MTT assay; type: cell-based; conditions: raw264.7, 20 µM
Procedure, shortened: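 Viability was read by MTT assay in triplicate, with cells cultured at 37 °C in humidified 5% CO2.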

[3] = system: RAW264.7; experiment: Anti-inflammatory activity in mouse RAW264.7 cells assessed as inhibition of LPS-induced CSF2 mRNA level at 2 to 10 uM after 6 hrs by qRT-PCR assay; type: functional, cell-based
Procedure, shortened: (§1)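 RAW264.7 macrophages were grown in RPMI 1640 with 10% FBS at 37 °C and 5% CO2, then stimulated with LPS for 6 h. Total RNA was extracted with Trizol, and 1 μg was reverse-transcribed with oligo-dT at 42 °C for 1 h. SYBR Green qPCR ran 40 cycles of 95 °C 10 s and 55 °C 30 s. Levels were normalized to GAPDH by 2−ΔΔCT and given as mean ± SEM.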

[4] = system: RAW264.7; experiment: Anti-inflammatory activity in mouse RAW264.7 cells assessed as inhibition of LPS-induced IL-1beta mRNA level at 2 to 10 uM after 6 hrs by qRT-PCR assay; type: functional, cell-based; procedure, shortened: as §1
[5] = system: RAW264.7; experiment: Anti-inflammatory activity in mouse RAW264.7 cells assessed as inhibition of LPS-induced TNF mRNA level at 2 to 10 uM after 6 hrs by qRT-PCR assay; type: functional, cell-based; procedure, shortened: as §1
[6] = system: RAW264.7; experiment: Anti-inflammatory activity in mouse RAW264.7 cells assessed as inhibition of LPS-induced CSF2 mRNA level at 2 to 50 uM after 6 hrs by qRT-PCR assay; type: functional, cell-based; procedure, shortened: as §1
[7] = system: RAW264.7; experiment: Anti-inflammatory activity in mouse RAW264.7 cells assessed as inhibition of LPS-induced TNF mRNA level at 2 to 50 uM after 6 hrs by qRT-PCR assay; type: functional, cell-based; procedure, shortened: as §1
[8] = system: RAW264.7; experiment: Anti-inflammatory activity in mouse RAW264.7 cells assessed as inhibition of LPS-induced IL-1beta mRNA level at 2 to 50 uM after 6 hrs by qRT-PCR assay; type: functional, cell-based; procedure, shortened: as §1
[9] = system: HepG2 (Homo sapiens); experiment: Inhibition of PCSK9 protein synthesis in human HepG2 cells by immunoblot analysis
[10] = system: HepG2 (Homo sapiens); experiment: Induction of ACC phosphorylation in human HepG2 cells at 4 to 20 uM by Western blot analysis
[11] = system: HepG2 (Homo sapiens); experiment: Inhibition of PCSK9 mRNA level in human HepG2 cells at 20 uM by qRT-PCR assay relative to control

Row | SMILES | IC50 [1] [µM] | Activity [2] | IC50 [9] [µM] | inhibition at 20 µM [11] [%] | further results
1 | COc1ccc([C@@H](CO)C(=O)c2cc(CC=C(C)C)c(OC)cc2O)cc1 | 8.1 | Non-Toxic | – | – | inhibition [3]: Active; inhibition [4]: Active; inhibition [5]: inactive
2 | COc1ccc(-c2coc3c(CC=C(C)C)c(OC)ccc3c2=O)cc1 | 6.2 | Non-Toxic | – | – | inhibition [6]: Active; inhibition [7]: Active; inhibition [8]: inactive
3 | CC(C)=CCc1c(O)ccc2c1OC[C@H]1c3ccc4c(c3O[C@@H]21)OC(C)(C)C=C4 [ERYBREADIN D] | – | – | 7.8 | 44 | Activity [10]: Active
4 | COc1ccc2cc3[n+](cc2c1OC)CCc1cc2c(cc1-3)OCO2 [BERBERINE] | – | – | 6.9 | 67 | –
5 | CC(C)=CCc1c(O)c(CC=C(C)C)c2c(c1O)C(=O)C[C@@H](c1ccc(O)cc1)O2 [LONCHOCARPOL A] | – | Toxic | – | 67.2 | –

— ChEMBL document CHEMBL4330158, “Prenylated Flavonoids from the Roots and Rhizomes of Sophora tonkinensis and Their Effects on the Expression of Inflammatory Mediators and Proprotein Convertase Subtilisin/Kexin Type 9” (J Nat Prod, 2019)
